Measurements of several laboratories.

Cc1c(Br)cc(NC(=O)NS(=O)(=O)O)cc1Br — clearance (CD-1 mouse; blood; intravenous; 2 mg/kg): 5.65 mL/min/kg
CNCCN(C)c1cc(C#N)cc(CCc2cc(C)cc(N)n2)c1 — clearance (male BALB/c mouse; plasma; intravenous; 2 mg/kg): 184 mL/min/kg
CC[C@H](C)[C@@H]1NC(=O)[C@@](C)(NC(=O)[C@H](CCCNC(=N)N)NC(=O)[C@H](CC(C)C)NC(=O)[C@@H](NC(=O)[C@H](CCC(N)=O)NC(=O)[C@H](CC(C)C)NC(C)=O)[C@@H](C)O)CCCC=CCCC[C@@](C)(C(=O)N[C@@H](CC(C)C)C(=O)N[C@@H](Cc2ccc3ccccc3c2)C(N)=O)NC(=O)[C@H](CCCNC(=N)N)NC(=O)[C@H](CCC(N)=O)NC1=O — clearance (male BALB/c mouse; plasma; intravenous; 5 mg/kg): 0.662 mL/min/kg
CC(C)(C)c1ccc(O)c(CN(Cc2cc(C(C)(C)C)ccc2O)C2CCC(NC(N)=O)CC2)c1 (stereo not shown) — clearance (male C57BL/6 mouse; plasma; oral; 10 mg/kg; single dose): 32.3 mL/min/kg
COc1cc(C(=O)N2CCC(N3CCN(C)CC3)CC2)ccc1Nc1ncc2c(n1)N(C)c1ccccc1C(=O)N2C — clearance (mouse; plasma; intravenous; 1 mg/kg): 5.6 mL/min/kg
CC(F)(F)CN1Cc2cc(C(F)(F)F)ncc2C2=CN=C(NCc3c(F)ccc4c3CCO4)N3C=NC(C1=O)C23 (stereo not shown) — clearance (male CD-1 mouse; plasma; intravenous; 2 mg/kg): 0.39 mL/min/kg
COc1ccc2nccc(N3CCc4c(cc(Cn5ccnc5)cc4-c4cn(C)nc4C(F)(F)F)C3=O)c2c1 — clearance (male CD-1 mouse; plasma; intravenous; 3 mg/kg): 27 mL/min/kg
COc1nc(-c2cc(C)c(N[C@@H](C)c3c(F)cc(F)cc3F)nn2)ccc1-n1cnc(C)c1 — clearance (male CD-1 mouse; plasma; intravenous; 1 mg/kg; single dose): 6.33 mL/min/kg
CC(C)c1cnn2c(NCc3ccccc3)cc(NC[C@H]3CCNC[C@@H]3O)nc12 — clearance (male CD-1 mouse; plasma; intravenous; 10 mg/kg): 78 mL/min/kg
Cc1noc(C)c1-c1ccc2nc(-c3cnn(CC(C)(C)O)c3)nc(N3CCOC[C@@H]3c3ccccc3)c2c1 — clearance (CD-1 mouse; plasma; intravenous; 2 mg/kg): 7.3 mL/min/kg
Cc1c(Br)cc(NC(=O)C(c2ccccc2)S(=O)(=O)O)cc1Br (stereo not shown) — clearance (CD-1 mouse; blood; intravenous; 2 mg/kg): 34.9 mL/min/kg
CCc1cc(C(=O)NC)c2nccc(N3CCc4c(cc(Cn5ccnc5)cc4-c4cn(C)nc4C(F)(F)F)C3=O)c2c1 — clearance (male CD-1 mouse; plasma; intravenous; 3 mg/kg): 12 mL/min/kg
COc1ccc2cc(CCC[18F])ccc2c1 — clearance (male BALB/c mouse; plasma; intravenous): 0.25 mL/min
O=C1C2N=CN3C(NCc4c(F)ccc5c4CCO5)=NC=C(c4cnc(C(F)(F)F)cc4CN1CC(F)F)C23 (stereo not shown) — clearance (male CD-1 mouse; plasma; intravenous; 2 mg/kg): 0.59 mL/min/kg
CN(C)c1ccc(-c2cc(=O)c3ccc(O)c(O)c3o2)cc1 — clearance (mouse; plasma; intravenous; 1 mg/kg): 168 mL/min/kg
Cc1noc(C)c1-c1ccc2nc(N3CCN(CCN(C)C)CC3)nc(N3CCOC[C@@H]3c3ccccc3)c2c1 — clearance (CD-1 mouse; plasma; intravenous; 2 mg/kg): 62.3 mL/min/kg
CCNc1nc2c(c(N3CC(=O)Nc4cc(OC)ccc43)n1)CCC2 — clearance (female C57BL/6 mouse; plasma; intravenous; 4 mg/kg; single dose): 108 mL/min/kg
Cc1ccc2cncc(N3CCc4c(cc(Cn5ccnc5)cc4-c4cn(C)nc4C(F)(F)F)C3=O)c2c1 — clearance (male CD-1 mouse; plasma; intravenous; 3 mg/kg): 16 mL/min/kg
CN(C)C/C=C/C(=O)Nc1ccc(O[C@@H]2CCC[C@@H](Nc3ncc(Cl)c(-c4c[nH]c5ccccc45)n3)C2)cc1 — clearance (male Swiss mouse; plasma; intravenous; 3 mg/kg): 24.9 mL/min/kg
